Only a selection was taken, and hits are over-represented in it overall.
CHOP inh = inhibitors of CHOP induction in ER stress response; inhibition, % at 10 µM; CHO-K1 CHOP-promoter luciferase, tunicamycin-induced, 15-18 h; 220,000 tested, 3.8% active; AID 2732;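 active means compounds that reduced the stress-induced luciferase reporter signal by more than about 70% of percent inhibition, limit read from the data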;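 further: 0% = tunicamycin plus vehicle and 100% = wells without tunicamycin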
Lmaj promast = inhibitors of Leishmania major promastigote growth; Leishmania major promastigotes, resazurin fluorescence viability; inhibition, % at 10 µM; 200,000 tested, 9% active; AID 1063; in the data active means inhibition above about 50%;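 further: promastigotes grown with compound for 44 hours at 28 °C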
T cruzi repl = blocks replication of Trypanosoma cruzi. inhibition, % (no concentration beside the values). AID 1885. 300,000 tested, 1.4% active. T. cruzi beta-gal in NIH3T3, luminescence, 90 h;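 active means mean inhibition across valid replicates above about 55%, limit read from the data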;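 further: signal also drops with host cell toxicity which is not excluded here; 0% = plate median of DMSO wells and 100% = zero luminescence signal; higher percent means less beta-gal luminescence so fewer parasites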
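Incubation – ≥90 h infection period, 3 h prior cell attachment · System – NIH/3T3 fibroblasts plus reporter T. cruzi · Doses – compound pinned at 50 nL/well, DMSO · Read-out basis – percent inhibition of parasite-derived β-gal signal · Signal – luminescent β-galactosidase signal after 60 min lysis · Also added – 5000 T. cruzi trypomastigotes/well · Medium – Low-serum DMEM with 2% FBS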
UPR CHOP act = apoptotic UPR (CHOP) activation. activation, % at 10 µM. 330,000 tested, 0.34% active. CHO-CHOP luciferase reporter, luminescence; percent of tunicamycin response over DMSO baseline;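 active means at 10 µM dose, activation of 40% or more, normalized to positive control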;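 further: 100% = tunicamycin at 10 µg/mL and 0% = DMSO alone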
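Test system: CHO CHOP reporter cells. Input: 500 CHO-CHOP cells per well. Medium: F12 with 10% FBS. Technique: luciferase luminescence. Measure: percent activation relative to tunicamycin control. Dosing: 10 µM compound, 0.5% DMSO. Timing: 16-18 h cell attachment, then 6 h compound exposure, 37 °C.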
Dynein cargo inh = dynein cargo transport inhibition; 3617.4 mouse cells, GR-EGFP nuclear translocation imaging; test concentration mostly 20 µM; stimulated with dexamethasone, 1 µM; stronger effect = lower value; z-score, hits read low; 220,000 tested, 0.47% active;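 active means plate z-score of nuclear minus cytoplasmic receptor signal below a set negative limit, without overly bright fluorescence or cell loss, cut at about -3.5 in these data, passing the limit was not always enough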;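 further: z-score of nuclear minus cytoplasmic ring GR-EGFP intensity difference per well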
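Buffer or medium: tetracycline-free induction medium containing charcoal-stripped FBS / Reagent: dexamethasone agonist, 1.0 µM final, for 30 min / Technique: automated 10x imaging of fixed Hoechst-stained cells / Times: induction 48 h, compound 1 h, agonist 30 min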
XBP1 UPR activ = activators of adaptive arm of unfolded protein response (XBP1); 330,000 tested, 0.33% active; activation, % at 20 µM; CHO-XBP1 luciferase reporter, IRE1-XBP1 UPR activation, luminescence; percent of tunicamycin response, DMSO as zero; AID 463104;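 active means versus positive control, 20 µM dose yields 30% or more activation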;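 further: 100% = tunicamycin at 10 µg/mL and 0% = DMSO only wells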
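Signal: luciferase luminescence; Assay system: CHO-XBP1 luciferase reporter cells; Amount: one thousand reporter cells per well; Dosing: 20 µM single concentration, DMSO 1%; Benchmarks: high control tunicamycin 10 µg/mL final, low control DMSO vehicle only; Schedule: 6 h compound exposure at 37 °C, 5% CO2; Evaluation: percent activation relative to tunicamycin reference.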
Starred values were filed as active, the others as inactive.

`O=C(c1ccccc1)c1ccc(OCC(O)CNCc2ccc(Cl)cc2)cc1` (stereo not drawn) gave T cruzi repl 38, UPR CHOP act 0 and XBP1 UPR activ 4.
CC1CCCCN1S(=O)(=O)Cc1ccccc1Cl (stereo not drawn) was read as T cruzi repl -1, UPR CHOP act 3 and XBP1 UPR activ -3.
For CC(C)C(NC(=O)c1ccc(C(C)(C)C)cc1)C(=O)OCC(=O)NC(=O)Cc1ccccc1 (stereo not drawn) the results were CHOP inh 5, Lmaj promast 50*, T cruzi repl -8, UPR CHOP act -1, Dynein cargo inh -0.023 and XBP1 UPR activ -1.
For CC(=O)c1c(COC(=O)c2ccccc2Cl)nc2ccccc2[n+]1[O-] the results were CHOP inh 4, T cruzi repl -2, UPR CHOP act -1, Dynein cargo inh -0.84 and XBP1 UPR activ 0.
CCC(NC(=O)c1ccc([N+](=O)[O-])cc1[N+](=O)[O-])c1ccccc1 (stereo not drawn) was read as CHOP inh 35, Lmaj promast 92*, T cruzi repl 58*, UPR CHOP act 1, Dynein cargo inh -0.19 and XBP1 UPR activ -3.
CC[n+]1c(/C=C(/C)SC)sc2ccccc21 was read as CHOP inh 18, Lmaj promast 83*, T cruzi repl 5, UPR CHOP act -3, Dynein cargo inh 0.41 and XBP1 UPR activ 4.
Screening O=C(c1nc2ncccn2n1)N1CCN(c2ccccc2)CC1 returned CHOP inh -3, Lmaj promast 90*, T cruzi repl -9, UPR CHOP act -4, Dynein cargo inh -0.62 and XBP1 UPR activ -1.
For COc1ccc(C(=O)Nc2nnc(Cc3ccc(OC)c(OC)c3)s2)cc1 the results were T cruzi repl 8, UPR CHOP act 1 and XBP1 UPR activ -1.
`O=C(Cn1nnc(-c2ccncc2)n1)N1CCc2ccccc21` gave CHOP inh 10, Lmaj promast -5, T cruzi repl -8, UPR CHOP act -1, Dynein cargo inh -0.81 and XBP1 UPR activ -2.
Screening CCCCCn1c(=O)c(-c2nc3ccccc3[nH]2)c(O)c2ccccc21 returned CHOP inh 86*, Lmaj promast 56*, T cruzi repl -3, UPR CHOP act 0, Dynein cargo inh 0.047 and XBP1 UPR activ -3.
Screening CC(=O)c1c(C)[nH]c(C(=O)OCC(=O)Nc2cc(S(=O)(=O)N3CCCC3)ccc2Cl)c1C returned CHOP inh 39, Lmaj promast 72*, T cruzi repl 11, UPR CHOP act 2, Dynein cargo inh -0.81 and XBP1 UPR activ 0.
`CCc1noc(C)c1C(=O)Nc1nc(-c2cccs2)cs1` gave T cruzi repl -2, UPR CHOP act 3 and XBP1 UPR activ 0.
Screening CCc1ccc(-c2cc(C(=O)N/N=C/c3c[nH]c4ccccc34)[nH]n2)cc1 returned CHOP inh 89*, Lmaj promast 27, T cruzi repl -7, UPR CHOP act 1, Dynein cargo inh -0.37 and XBP1 UPR activ 1.
For COc1ccc(/C=N/NC(=O)Cn2ccnc2C)cc1OC the results were CHOP inh -4, T cruzi repl -11, UPR CHOP act 0, Dynein cargo inh 0.069 and XBP1 UPR activ 2.
`CN(c1cccc(Cl)c1)S(=O)(=O)c1cccc(C(=O)Nc2nc3ccccc3[nH]2)c1` gave CHOP inh -26, Lmaj promast 99*, T cruzi repl 31, UPR CHOP act 11, Dynein cargo inh 1.2 and XBP1 UPR activ -1.
`C=CCSc1nc2sc3c(c2c(=O)n1-c1ccccc1)CCN(C)C3` gave T cruzi repl 56*, UPR CHOP act 1 and XBP1 UPR activ -3.
For CNCCCCOc1ccccc1-c1ccccc1 the results were CHOP inh 28, Lmaj promast 39, T cruzi repl 13, UPR CHOP act 4, Dynein cargo inh -0.43 and XBP1 UPR activ 1.
